Screening data as filed in PubChem BioAssay.
ARFGAP1 inhibitor = inhibitors of rat ARFGAP1; Arfgap1-stimulated ARF1 GTP hydrolysis, GDP FP detection; inhibition, % at 16.5 µM; 0.26% of 360,000 active; AID 651572;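 active = inhibition above a per-plate limit, mean inhibition of low control wells plus 3 SD, cut at about 25% in these data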;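 also: 0% = DMSO wells with enzyme and 100% = wells lacking Arfgap1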
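Material: truncated rat Arfgap1 GAP domain; Incubation: compound-enzyme preincubation 20 min, reaction 120 min, detection 60 min, 25 °C; Read-out: percent inhibition of Arfgap1-stimulated GTP hydrolysis; Technique: FP, GDP Alexa 633 tracer displaced from anti-GDP antibody, 620/688 nm; Controls: No-Arfgap1 wells (100%) versus DMSO full-reaction wells (0%); Replication: single well per compound.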
CASP6 VEID inh = inhibitors of human caspase-6 | purified caspase-6, Z-VEID-R110 cleavage fluorescence | inhibition, % at 12.5 µM | 0.53% of 350,000 active;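 active = mean inhibition across replicates at least about 35%, with every replicate also reaching that limit, limit read from the data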;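 also: 0% = median of neutral control wells and 100% = no fluorescence left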
Target sequence (P55212 24-179 limits assumed): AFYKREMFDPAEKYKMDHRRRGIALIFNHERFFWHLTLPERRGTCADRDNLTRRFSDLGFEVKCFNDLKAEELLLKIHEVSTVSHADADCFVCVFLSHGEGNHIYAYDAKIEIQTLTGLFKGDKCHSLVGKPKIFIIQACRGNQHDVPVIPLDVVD
Target sequence (P55212 194-293 limits assumed): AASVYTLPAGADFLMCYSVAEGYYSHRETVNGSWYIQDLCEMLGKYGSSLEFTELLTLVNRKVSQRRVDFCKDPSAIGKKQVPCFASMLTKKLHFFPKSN
LEDGF integ inh = blocks HIV-1 LEDGF/p75-dependent DNA integration | TR-FRET IN-LEDGF/p75 DNA integration, Eu/Cy5 | inhibition, % at 3.7 µM | 0.64% of 370,000 active | AID 743269;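 active = inhibition above the screen-wide mean plus 3 SD, cut at about 13% in these data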;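 also: signal is the Cy5 over europium emission ratio at 671 and 618 nm; 0% = plate median of compound wells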
ASAP1 GAP inh = blocks human ASAP1-stimulated Arf1 GTP hydrolysis | Q9ULH1 | inhibition, % at 16.5 µM | GDP FP detection | AID 624377 | 0.19% of 360,000 active;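 also: 0% = vehicle with enzyme and substrate and 100% = no enzyme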
TDP2 absorb = blocks human TDP2 phosphodiesterase activity; inhibition, % at 12.8 µM; 0.34% of 370,000 active; recombinant TDP2, T5PNP hydrolysis, p-nitrophenol absorbance 415 nm; O95551;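 active = inhibition above the mean of all tested compounds plus 3 SD, set per campaign, cut at about 25% in these data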;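 also: 0% = DMSO with enzyme and 100% = buffer with substrate but no TDP2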
Target sequence (O95551 whole entry, looked up): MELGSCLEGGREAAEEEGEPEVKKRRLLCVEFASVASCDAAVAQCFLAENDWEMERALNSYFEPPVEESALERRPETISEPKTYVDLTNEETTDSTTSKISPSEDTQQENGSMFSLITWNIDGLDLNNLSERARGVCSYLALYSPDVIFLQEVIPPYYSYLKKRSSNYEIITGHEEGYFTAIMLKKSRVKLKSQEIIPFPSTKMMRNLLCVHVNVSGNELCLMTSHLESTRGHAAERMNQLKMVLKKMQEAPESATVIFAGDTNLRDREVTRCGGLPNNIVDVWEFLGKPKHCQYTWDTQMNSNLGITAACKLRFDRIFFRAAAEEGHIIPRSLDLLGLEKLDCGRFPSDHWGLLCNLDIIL
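Material: recombinant human TDP2; quantity: TDP2 enzyme at 120 nM final; medium: Tris-HCl pH 7.5 with MgCl2; compound: single concentration, 12.8 µM nominal, with 1% DMSO; incubation: 2 h enzyme incubation at 37 °C; signal: epi absorbance; measure: percent inhibition; benchmarks: high control without enzyme, low control DMSO plus TDP2; repeats: singlicate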
TDP2 inh conf = human TDP2 inhibition, confirmation | recombinant human TDP2, absorbance read-out | 22% of 1,100 active | shares compounds with TDP2 absorb | AID 743263 | inhibition, % at 12.8 µM;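 also: 0% = vehicle with enzyme and 100% = no enzyme buffer only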
IN multimer up = counter-screen for LEDGF/p75 integration inhibitors: HIV-1 integrase multimerization activators; shares compounds with LEDGF integ inh; TR-FRET HIV-1 integrase multimerization, biochemical; activation, % at 7.7 µM; 17% of 2,000 active; in the data active = activation above about 8.9%
TR-FRET interf = counter-screen for LEDGF/p75 integration inhibitors: TR-FRET optical interference | TR-FRET optical interference counterscreen, HIV-1 IN multimerization | 2,000 tested, under 10 active | inhibition, % at 7.7 µM | shares compounds with LEDGF integ inh;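 active = inhibition above the mean over all tested compounds plus 3 SD, which no compound reached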;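 also: 0% = integrase with antibodies and DMSO and 100% = antibodies without integrase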
LEDGF integ conf = confirmation of HIV-1 LEDGF/p75-dependent integration inhibitors; shares compounds with LEDGF integ inh; TR-FRET LEDGF/p75-dependent HIV-1 integration, biochemical; inhibition, % at 3.7 µM; 36% of 2,000 active; in the data active = inhibition above about 14%
* marks the source's active call; other numbers are inactive results; · = not tested or not shown. Compounds with a hit are over-represented: about 1.3% of the library has one in this group of screens. Rule as the data show it, unless noted: active = inhibition above about 25%; inactive = the rest.

SMILES	ARFGAP1 inhibitor	CASP6 VEID inh	LEDGF integ inh	ASAP1 GAP inh	TDP2 absorb	TDP2 inh conf	IN multimer up	TR-FRET interf	LEDGF integ conf
COC(=O)C1=C(c2ccc(Cl)c(C(F)(F)F)c2)C[C@@H]2CC[C@H]1N2C(=O)N1CCCC1	-15	-2	2	9	-1	·	·	·	·
COc1ccc2c(c1)c(CCN)c(C)n2Cc1ccccc1	-3	-2	-2	-4	5	·	·	·	·
COc1ccc(-c2ccc3c(c2)CN(CC(C)C)Cc2cnnn2-3)cc1	-8	2	3	7	5	·	·	·	·
COCCNC(=O)c1c(N)n(Cc2ccco2)c2nc3ccccc3nc12	6	·	3	-3	7	·	·	·	·
COc1ccc(C2CN(C)CC2C(=O)c2ccc(C)cc2)cc1Cl (centres undefined)	5	-2	1	-4	8	·	·	·	·
O=P(C(Cl)Cl)(N1CCOCC1)N1CCOCC1	-4	-2	1	-4	30*	4	·	·	·
N/C(=N\N=C/c1ccc(-c2ccc(O)c(C(=O)O)c2)o1)N[N+](=O)[O-]	1	·	30*	2	28*	-2	35*	-125	25*
CCOC(=O)c1c(N)n(CCN2CCCCC2)c2nc3ccccc3nc12	3	-7	-2	3	5	·	·	·	·
COc1ccccc1CN1CCN(C(=O)COc2cccc(C)c2)CC1	6	·	4	5	-9	·	·	·	·
O=C(CF)N(O)c1ccc(C=Cc2ccccc2)cc1	-4	-1	24*	2	1	·	0	-1	-5
CCCCn1c(NS(=O)(=O)c2ccccc2)c(C(=O)OCC)c2nc3ccccc3nc21	8	·	31*	22	88*	83*	0	-1	66*
O=[N+]([O-])c1ccc(N2CCOCC2)c2cccnc12	6	-4	0	3	-2	·	·	·	·
Cc1ccccc1NC(=O)Cc1nc(COC(=O)Cc2ccccc2)cs1	-8	0	4	2	7	·	·	·	·
CCN1CCN(c2ccc(N)cc2)CC1	-11	-76	0	-1	32*	6	·	·	·
O=[N+]([O-])c1ccc(N2CCOCC2)c2c1no[n+]2[O-]	14	4	14*	2	11	·	2	-6	12
C=CCn1c(O)c(C=Nc2ccc(N(CC)CC)cc2)c(=O)[nH]c1=O	4	·	30*	10	15	·	2	-9	-1
CCCCCCN=C(C)c1c(O)n(CCCC)c(=O)[nH]c1=O	-8	·	-3	8	-8	·	·	·	·
C=CCN1C(=O)NC(=O)/C(=C/c2cccn2C)C1=O	-6	·	-2	-7	10	·	·	·	·
Nc1c(C(=O)OCc2ccccc2)c2nc3ccccc3nc2n1Cc1cccs1	-1	·	6	11	25*	-3	·	·	·
COc1ccccc1OCC#CCN1CCOCC1	0	-2	-2	6	6	·	·	·	·
COCCCn1c(N)c(C(=O)NCc2ccco2)c2nc3ccccc3nc21	9	98*	33*	20	92*	15	-4	16	52*
C[n+]1c(-c2ccccc2)c2cc(N)ccc2c2ccc(N)cc21	0	·	41*	1	58*	20	2	-12	64*
CC(C)(C)OC(=O)c1c(N)n(Cc2ccco2)c2nc3ccccc3nc12	8	·	35*	-1	67*	-4	2	-5	-5
CCOC(=O)C1(c2ccccc2)CCN(Cc2cccc(C(=O)O)c2)CC1	0	1	-4	13	-10	·	·	·	·
C=C1C(=O)OC2CCN3CC=C(COC(=O)C(C)(O)C4(CO4)C1C)C23 (centres undefined)	6	36*	37*	15	-12	·	0	1	-3
SMILES	ARFGAP1 inhibitor	CASP6 VEID inh	LEDGF integ inh	ASAP1 GAP inh	TDP2 absorb	TDP2 inh conf	IN multimer up	TR-FRET interf	LEDGF integ conf
O=CC(Br)P(=O)(N1CCOCC1)N1CCOCC1 (centres undefined)	-2	-3	0	4	-4	·	·	·	·
COc1ccccc1CN1CCN(C(=O)COc2ccc3ccccc3c2)CC1	-6	1	1	8	25*	6	·	·	·
CCC(C)NC(=O)c1c(N)n(CC2CCCO2)c2nc3ccccc3nc12 (centres undefined)	18	·	19*	16	62*	-1	0	1	-1
CCN1CCN(C(=O)Cc2ccc(C)cc2)CC1	-11	0	-1	2	-2	·	·	·	·
CCCCn1c(NC(=O)c2ccc(Br)o2)c(C(=O)OCC)c2nc3ccccc3nc21	12	-1	17*	12	65*	73*	-1	3	69*
NCC(O)c1cc(O)c(O)cc1F (centres undefined)	-5	·	49*	-15	14	·	12*	-61	-5
Cc1ccccc1-n1c(O)c(C=Nc2ccc(N(C)C)cc2)c(=O)[nH]c1=O	-7	·	19*	8	8	·	5	-26	-12
Cc1ccc(N2C(=O)NC(=O)/C(=C/c3ccoc3)C2=O)cc1	-5	85*	30*	0	13	·	9.2*	-46	57*
O=C(O)c1nn(Cc2ccc(Cl)cc2)c2ccccc12	2	-2	1	-3	-13	·	·	·	·
CC(C)CCNC(=O)c1c(N)n(CC2CCCO2)c2nc3ccccc3nc12 (centres undefined)	6	·	-1	7	-1	·	·	·	·
CC(=O)NCC1=C(c2ccc(S(C)(=O)=O)cc2)C[C@@H]2CC[C@H]1N2CCOc1ccccc1	-2	4	-3	-5	5	·	·	·	·
O=C1NC(=O)C(=Cc2cc3c(cc2[N+](=O)[O-])OCO3)C(=O)N1	-5	17	21*	3	17	·	7	-25	0
C=CCn1c(O)c(C=Nc2ccc(F)cc2)c(=O)[nH]c1=O	-6	-2	-4	2	8	·	·	·	·
O=c1[nH]sc2cc(F)ccc12	-1	4	-9	-5	-8	·	·	·	·
CC1CCCN(C(=O)CCl)C1 (centres undefined)	6	-4	71*	-9	7	·	0	-1	-4
COc1cc2c(cc1O)[C@@H]1Cc3ccc(OC)c(O)c3CN1CC2	-2	4	38*	8	54*	38*	6	-20	44*
CN1CCN(c2ccc(N)cc2)CC1	-1	·	-2	0	-4	·	·	·	·
C=CCN1C(=O)NC(=O)/C(=C/c2ccoc2)C1=O	7	·	14*	-5	3	·	2	-9	42*
CCCCn1c(N)c(C(=O)NCCN2CCOCC2)c2nc3ccccc3nc21	13	·	2	0	1	·	·	·	·
